According to ChEMBL document CHEMBL1125894, “Dual-action cephalosporins: cephalosporin 3'-quaternary ammonium quinolones” (1991):

Key:
Klebsiella pneumoniae = assay: In vivo activity in murine against Klebsiella pneumoniae A infection after sc administration.; format: functional
Summary of the method: (§1)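 Mouse protection test in CD1 Swiss albino mice (18–20 g). Mice were infected intraperitoneally with 0.5 mL of a diluted bacterial suspension, then treated within 5 min with one 1.0 mL subcutaneous dose at the dorsal base of the neck. Doses ranged from 0.05 to 250 mg/kg, with six mice per group. ED50 was calculated by the Reed–Muench method.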

Pseudomonas aeruginosa = assay: In vivo activity in murine against Pseudomonas aeruginosa 5712 infection after sc administration.; format: functional; conditions: Pseudomonas aeruginosa, sc; read-out: ED50
Summary of the method: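 Mouse protection test in CD1 Swiss albino mice (18–20 g) infected intraperitoneally with 0.5 mL of diluted P. aeruginosa suspension. Mice received 1.0 mL subcutaneously at the neck base within 5 min of infection and a second treatment 3 h after infection. Doses ranged from 0.05 to 250 mg/kg, with six mice per group. ED50 was calculated by the Reed–Muench method.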

Serratia marcescens = assay: In vivo activity in murine against Serratia marcescens SM infection after sc administration.; format: functional; summary of the method: as §1
[1] = biological target: T1, Penicillin-binding protein 1A (Escherichia coli K-12) (UniProt P02918); assay: Concentration required for 90% inhibition against 90 kDa penicillin-binding protein 1a binding using [14C]-Pen G as the radioligand.
T1 sequence (whole entry): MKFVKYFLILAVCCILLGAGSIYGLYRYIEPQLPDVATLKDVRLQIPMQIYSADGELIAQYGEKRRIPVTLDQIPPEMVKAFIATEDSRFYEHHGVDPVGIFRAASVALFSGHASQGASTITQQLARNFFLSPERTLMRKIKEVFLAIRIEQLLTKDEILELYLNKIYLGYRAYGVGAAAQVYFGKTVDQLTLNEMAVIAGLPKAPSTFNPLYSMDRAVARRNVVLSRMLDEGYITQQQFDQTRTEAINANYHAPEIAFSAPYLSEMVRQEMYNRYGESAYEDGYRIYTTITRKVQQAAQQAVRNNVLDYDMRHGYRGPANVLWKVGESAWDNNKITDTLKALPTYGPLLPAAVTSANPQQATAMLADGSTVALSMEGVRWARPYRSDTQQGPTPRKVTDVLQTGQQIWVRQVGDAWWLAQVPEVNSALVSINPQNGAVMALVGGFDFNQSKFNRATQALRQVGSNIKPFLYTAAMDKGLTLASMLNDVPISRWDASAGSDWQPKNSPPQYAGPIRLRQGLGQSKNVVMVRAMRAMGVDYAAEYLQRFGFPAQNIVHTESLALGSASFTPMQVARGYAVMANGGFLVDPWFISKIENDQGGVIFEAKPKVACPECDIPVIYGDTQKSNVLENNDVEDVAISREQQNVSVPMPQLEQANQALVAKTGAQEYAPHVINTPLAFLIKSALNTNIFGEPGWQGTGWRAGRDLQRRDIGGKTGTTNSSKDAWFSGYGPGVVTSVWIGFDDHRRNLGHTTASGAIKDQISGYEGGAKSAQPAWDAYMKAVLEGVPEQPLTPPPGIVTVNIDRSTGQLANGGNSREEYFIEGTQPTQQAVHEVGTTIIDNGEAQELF
Summary of the method: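 Solubilized membranes from sonicated E. coli DC-0 were used. PBP binding was measured as inhibition of [14C]penicillin G binding to each PBP.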

Staphylococcus aureus = assay: In vivo activity in murine against Staphylococcus aureus Smith (MS) infection after sc administration.; format: functional; summary of the method: as §1

Concentration [1]: 2 µg/mL
SMILES: CC(C)(O/N=C(\C(=O)N[C@@H]1C(=O)N2C(C(=O)[O-])=C(C[N+]3(C)CCN(c4c(F)cc5c(=O)c(C(=O)O)cn(CCF)c5c4F)CC3)CS[C@H]12)c1csc(N)n1)C(=O)O
ED50 (Klebsiella pneumoniae): 3 mg/kg
ED50 (Pseudomonas aeruginosa): > 250 mg/kg
ED50 (Serratia marcescens): 8 mg/kg
ED50 (Staphylococcus aureus): 2.6 mg/kg
